Reference: ChEMBL document CHEMBL4052819 (2017)
Converted amounts (≈) assume the structure as drawn. The source made the active and inactive calls. The calls are words filed in the database; no cut-off is given here. Non-standard residues stand in square brackets, D forms with d. Residues, ends and D or L forms follow the SMILES beside them. *: point of attachment. Heptanoyl = CCCCCCC(=O)*; Octanoyl = CCCCCCCC(=O)*; Dab = NCC[C@H](N)C(=O)O

What was measured:
Type in all cases: functional
Staphylococcus aureus [1] = test: Antibiofilm activity against methicillin-resistant Staphylococcus aureus LAC established catheter-associated biofilm model at 20 times MIC after 72 hrs relative to control
Staphylococcus aureus [2] = test: Antibacterial activity against Staphylococcus aureus ATCC 29213 after 18 to 20 hrs in presence of 95% serum by broth microdilution method
Procedure, shortened: (§1)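 Same microdilution with human serum as medium: compound 2-fold diluted in 100% serum, mixed 1:1 with 90% serum holding ~1.5 × 10^5 CFU/mL, giving 95% serum and final 0.5–64 μg/mL. MIC read as no visible growth after incubation as for the broth test.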

Pseudomonas aeruginosa [3] = test: Antibacterial activity against Pseudomonas aeruginosa ATCC 27853 after 18 to 20 hrs by broth microdilution method
Procedure, shortened: (§2)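 Broth microdilution in tryptic soy broth: 2-fold dilutions mixed 1:1 with ~1.5 × 10^5 CFU/mL inoculum, final 0.5–32 μg/mL; 37 °C, 18–20 h. MIC taken as lowest concentration giving no visible growth. At least three independent experiments, one replicate each.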

Staphylococcus aureus [4] = test: Antibacterial activity against methicillin-resistant Staphylococcus aureus ATCC 43300 after 18 to 20 hrs by broth microdilution method
Procedure, shortened: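 Broth microdilution in tryptic soy broth: 2-fold dilutions mixed 1:1 with ~1.5 × 10^5 CFU/mL bacterial suspension in TSB, final 0.5–32 μg/mL, 37 °C for 18–20 h. MIC = lowest concentration with no visible growth. At least three independent experiments, one replicate each.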

Pseudomonas aeruginosa [5] = test: Bactericidal activity against Pseudomonas aeruginosa ATCC 27853 after 60 mins in presence of LPS
Procedure, shortened: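 P. aeruginosa at ~10^6 CFU/mL in TSB with E. coli O111:B4 LPS (final 10, 25, 50 or 100 μg/mL), then compound at final 16 μg/mL. Incubated 37 °C, 200 rpm, 60 min; survivors counted on TSA. Three independent experiments, one replicate each.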

Acinetobacter baumannii [6] = test: Antibacterial activity against Acinetobacter baumannii ATCC 19606 after 18 to 20 hrs by broth microdilution method; conditions: ATCC 19606 = CIP 70.34 = JCM 6841
Acinetobacter baumannii [7] = test: Bactericidal activity against Acinetobacter baumannii ATCC 19606; conditions: ATCC 19606 = CIP 70.34 = JCM 6841, read-out: MBC99.9
Procedure, shortened: (§3)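 MBC from MIC plates at end point: 50 μL from each well with no visible growth plated on tryptic soy agar and counted. MBC taken as lowest concentration giving ≥99.9% fall in viable count relative to initial inoculum. Three independent experiments, one replicate each.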

Staphylococcus aureus [8] = test: Bactericidal activity against Staphylococcus aureus ATCC 29213; conditions: read-out: MBC99.9; procedure, shortened: as §3
Klebsiella pneumoniae [9] = test: Antibacterial activity against Klebsiella pneumoniae ATCC 13883 after 18 to 20 hrs by broth microdilution method
Pseudomonas aeruginosa [10] = test: Bactericidal activity against Pseudomonas aeruginosa ATCC 27853; conditions: read-out: MBC99.9; procedure, shortened: as §3
Escherichia coli [11] = test: Bactericidal activity against Escherichia coli ATCC 25922; conditions: read-out: MBC99.9; procedure, shortened: as §3
Enterococcus faecium [12] = test: Bactericidal activity against Enterococcus faecium ATCC 19434; conditions: read-out: MBC99.9; procedure, shortened: as §3
Staphylococcus aureus [13] = test: Bactericidal activity against methicillin-resistant Staphylococcus aureus ATCC 43300; conditions: read-out: MBC99.9
Procedure, shortened: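 MBC taken at the end of the MIC test: 50 μL from each well without visible growth plated on tryptic soy agar. MBC = lowest concentration giving ≥99.9% reduction in viable cells relative to the initial inoculum. Three independent experiments, one replicate each.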

Escherichia coli [14] = test: Antibacterial activity against Escherichia coli ATCC 25922 after 18 to 20 hrs in presence of 95% serum by broth microdilution method; procedure, shortened: as §1
Klebsiella pneumoniae [15] = test: Bactericidal activity against Klebsiella pneumoniae ATCC 13883; conditions: read-out: MBC99.9; procedure, shortened: as §3
Escherichia coli [16] = test: Antibacterial activity against Escherichia coli ATCC 25922 after 18 to 20 hrs by broth microdilution method; procedure, shortened: as §2
Enterococcus faecium [17] = test: Antibacterial activity against Enterococcus faecium ATCC 19434 after 18 to 20 hrs by broth microdilution method; procedure, shortened: as §2
Staphylococcus aureus [18] = test: Antibacterial activity against Staphylococcus aureus ATCC 29213 after 18 to 20 hrs by broth microdilution method; procedure, shortened: as §2
Escherichia coli [19] = test: Antibacterial activity against Escherichia coli ATCC 25922 in presence of 100% serum after 24 hrs by broth microdilution method; conditions: ATCC 25922, 24 h
Procedure, shortened: (§4)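 Serum stability: compound added to 100% human serum at final 64 μg/mL, held at 37 °C, sampled at 0, 6, 12 and 24 h. […] Residual activity compared with untreated control.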

Escherichia coli [20] = test: Antibacterial activity against Escherichia coli ATCC 25922 in presence of 100% serum after 12 hrs by broth microdilution method; conditions: ATCC 25922, 12 h; procedure, shortened: as §4
Escherichia coli [21] = test: Antibacterial activity against Escherichia coli ATCC 25922 in presence of 100% serum measured immediately post compound addition in serum by broth microdilution method; procedure, shortened: as §4
Escherichia coli [22] = test: Antibacterial activity against Escherichia coli ATCC 25922 in presence of 100% serum after 6 hrs by broth microdilution method; conditions: ATCC 25922, 6 h; procedure, shortened: as §4

Compound	Activity (Staphylococcus aureus [1])	MIC (Staphylococcus aureus [2])	MIC (Pseudomonas aeruginosa [3])	MIC (Staphylococcus aureus [4])	Activity (Pseudomonas aeruginosa [5])	MIC (Acinetobacter baumannii [6])	MBC (Acinetobacter baumannii [7])	MBC (Staphylococcus aureus [8])	MIC (Klebsiella pneumoniae [9])	MBC (Pseudomonas aeruginosa [10])	MBC (Escherichia coli [11])	MBC (Enterococcus faecium [12])	MBC (Staphylococcus aureus [13])	MIC (Escherichia coli [14])	MBC (Klebsiella pneumoniae [15])	MIC (Escherichia coli [16])	MIC (Enterococcus faecium [17])	MIC (Staphylococcus aureus [18])	also measured
CCO/N=C(\C(=O)N[C@@H]1C(=O)N2C(C(=O)[O-])=C(Sc3nc(-c4cc[n+](C)cc4)cs3)CS[C@H]12)c1nsc(NP(=O)(O)O)n1	inactive	–	–	–	–	–	–	–	–	–	–	–	–	–	–	–	–	–	–
CCCCCCC(=O)N[C@@H](CCN)C(=O)N[C@@H](Cc1ccccc1)C(=O)N[C@@H](CCN)C(=O)N[C@H](Cc1ccccc1)C(=O)N[C@@H](CC(C)C)C(=O)N[C@@H](CCN)C(=O)N[C@H](CC(C)C)C(=O)N[C@@H](Cc1ccccc1)C(=O)N[C@@H](CO)C(N)=O (Heptanoyl-[Dab]F[Dab][dF]L[Dab][dL]FS-NH2)	–	32 to 64 µg/mL	1 to 2 µg/mL (≈ 0.844 to 1.69 µM)	8 µg/mL (≈ 6.75 µM)	inactive	2 to 4 µg/mL (≈ 1.69 to 3.38 µM)	4 µg/mL (≈ 3.38 µM)	8 to 32 µg/mL (≈ 6.75 to 27 µM)	1 µg/mL (≈ 0.844 µM)	4 µg/mL (≈ 3.38 µM)	8 to 16 µg/mL (≈ 6.75 to 13.5 µM)	16 µg/mL (≈ 13.5 µM)	8 to 16 µg/mL (≈ 6.75 to 13.5 µM)	32 µg/mL	2 µg/mL (≈ 1.69 µM)	0.5 to 2 µg/mL (≈ 0.422 to 1.69 µM)	8 µg/mL (≈ 6.75 µM)	8 µg/mL (≈ 6.75 µM)	–
CCCCCCCC(=O)N[C@@H](CCN)C(=O)N[C@H](C(=O)N[C@@H](CCN)C(=O)N[C@H](Cc1ccccc1)C(=O)N[C@@H](CC(C)C)C(=O)N[C@@H](CCN)C(=O)N[C@@H](C(=O)N[C@@H](CC(C)C)C(=O)N[C@@H](CO)C(N)=O)C(C)C)[C@@H](C)CC (Octanoyl-[Dab]I[Dab][dF]L[Dab][dV]LS-NH2)	–	16 to 32 µg/mL	2 µg/mL (≈ 1.79 µM)	8 to 16 µg/mL (≈ 7.17 to 14.3 µM)	inactive	16 µg/mL (≈ 14.3 µM)	16 to 32 µg/mL (≈ 14.3 to 28.7 µM)	16 µg/mL (≈ 14.3 µM)	8 to 16 µg/mL (≈ 7.17 to 14.3 µM)	8 to 16 µg/mL (≈ 7.17 to 14.3 µM)	16 µg/mL (≈ 14.3 µM)	16 to 32 µg/mL (≈ 14.3 to 28.7 µM)	8 to 32 µg/mL (≈ 7.17 to 28.7 µM)	8 µg/mL	8 to 16 µg/mL (≈ 7.17 to 14.3 µM)	2 to 4 µg/mL (≈ 1.79 to 3.58 µM)	16 µg/mL (≈ 14.3 µM)	8 to 16 µg/mL (≈ 7.17 to 14.3 µM)	MIC (Escherichia coli [19]): 8 µg/mL; MIC (Escherichia coli [20]): 8 µg/mL; MIC (Escherichia coli [21]): 8 µg/mL; MIC (Escherichia coli [22]): 8 µg/mL
CCCCCCCCCC(=O)N[C@@H](Cc1c[nH]c2ccccc12)C(=O)N[C@@H](CC(N)=O)C(=O)N[C@@H](CC(=O)O)C(=O)N[C@@H]1C(=O)NCC(=O)N[C@@H](CCCN)C(=O)N[C@@H](CC(=O)O)C(=O)N[C@H](C)C(=O)N[C@@H](CC(=O)O)C(=O)NCC(=O)N[C@H](CO)C(=O)N[C@@H]([C@H](C)CC(=O)O)C(=O)N[C@@H](CC(=O)c2ccccc2N)C(=O)O[C@@H]1C [DAPTOMYCIN]	17%	–	–	–	–	–	–	–	–	–	–	–	–	–	–	–	–	–	–
